According to ChEMBL document CHEMBL4196188, “GEX1A, a Polyketide from Streptomyces chromofuscus, Corrects the Cellular Defects Associated with Niemann-Pick Type C1 in Human Fibroblasts” (J Nat Prod, 2018):
Activity calls are given as the source filed them. The calls are words filed in the database; no cut-off is given here.

Tests used:
[1] = target: Splicing factor 3B subunit 1 (Homo sapiens) (UniProt O75533); assay: Binding affinity to SAP155 in human GM18453 cells harboring NPC1 mutant assessed as restoration of cholesterol trafficking at 50 nM after 48 hrs by filipin-staining based fluorescence microscopic analysis; assay type: cell-based
Chain of Splicing factor 3B subunit 1 (Homo sapiens) (O75533 whole entry, canonical isoform): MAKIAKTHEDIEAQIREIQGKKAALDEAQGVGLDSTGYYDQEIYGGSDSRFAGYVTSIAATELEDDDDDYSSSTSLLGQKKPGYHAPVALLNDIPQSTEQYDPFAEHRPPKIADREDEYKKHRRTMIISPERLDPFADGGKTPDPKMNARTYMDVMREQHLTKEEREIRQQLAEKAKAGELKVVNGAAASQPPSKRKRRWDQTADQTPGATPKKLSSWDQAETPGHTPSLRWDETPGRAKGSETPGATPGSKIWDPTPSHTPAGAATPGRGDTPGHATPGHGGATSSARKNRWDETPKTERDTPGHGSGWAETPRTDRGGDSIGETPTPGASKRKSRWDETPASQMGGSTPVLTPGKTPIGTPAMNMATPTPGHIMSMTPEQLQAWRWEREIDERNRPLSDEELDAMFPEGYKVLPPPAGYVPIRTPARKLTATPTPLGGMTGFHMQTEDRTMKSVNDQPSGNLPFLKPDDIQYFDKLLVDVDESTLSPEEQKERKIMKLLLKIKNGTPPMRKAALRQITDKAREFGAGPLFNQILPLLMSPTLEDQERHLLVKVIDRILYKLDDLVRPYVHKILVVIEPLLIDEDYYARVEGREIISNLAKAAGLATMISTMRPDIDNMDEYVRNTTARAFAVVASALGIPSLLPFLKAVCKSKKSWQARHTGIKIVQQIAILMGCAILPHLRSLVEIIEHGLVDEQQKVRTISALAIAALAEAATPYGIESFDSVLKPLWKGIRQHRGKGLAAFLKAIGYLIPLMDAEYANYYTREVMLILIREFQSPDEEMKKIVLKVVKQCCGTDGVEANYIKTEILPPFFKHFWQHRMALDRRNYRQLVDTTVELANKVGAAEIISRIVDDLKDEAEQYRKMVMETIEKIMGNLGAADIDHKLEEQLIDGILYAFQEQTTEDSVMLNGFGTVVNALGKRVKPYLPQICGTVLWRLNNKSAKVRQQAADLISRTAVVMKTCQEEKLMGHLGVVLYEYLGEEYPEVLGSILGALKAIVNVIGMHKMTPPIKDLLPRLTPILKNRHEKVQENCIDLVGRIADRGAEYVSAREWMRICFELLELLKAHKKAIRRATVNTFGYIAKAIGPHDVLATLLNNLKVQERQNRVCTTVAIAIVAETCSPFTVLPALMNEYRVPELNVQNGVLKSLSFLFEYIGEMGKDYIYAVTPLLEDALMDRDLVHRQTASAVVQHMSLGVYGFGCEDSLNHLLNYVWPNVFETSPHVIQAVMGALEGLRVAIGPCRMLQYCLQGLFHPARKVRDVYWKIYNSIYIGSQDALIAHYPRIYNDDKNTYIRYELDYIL
How it was run: (§1)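 GM18453 NPC1-mutant fibroblasts were exposed for 48 h to 1 nM–5 μM compound, with DMSO vehicle and SAHA (5 μM) positive control. Cells were fixed, stained with filipin for unesterified cholesterol, and imaged by automated fluorescence microscopy. Filipin area sum per cell count was taken from four images per condition across four independent replicates.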

[2] = target: Splicing factor 3B subunit 1 (Homo sapiens) (UniProt O75533); assay: Binding affinity to SAP155 in human GM18407 cells harboring NPC1 R404Q/M1142T mutant assessed as restoration of cholesterol trafficking at 0.001 to 5 uM after 48 hrs by filipin-staining based fluorescence microscopic analysis; assay type: cell-based
[3] = Cytotoxicity against human GM18453 cells harboring NPC1 mutant assessed as effect on cell shape at 5 uM; assay type: cell-based; how it was run: as §1
[4] = Cytotoxicity against human GM18453 cells harboring NPC1 mutant assessed as effect on nuclei shape at 5 uM; assay type: cell-based; how it was run: as §1
[5] = target: Splicing factor 3B subunit 1 (Homo sapiens) (UniProt O75533); assay: Binding affinity to SAP155 in human GM18453 cells harboring NPC1 mutant assessed as increase in 180 kDa NPC1 protein expression at 50 nM measured after 48 hrs by Western blot analysis; assay type: cell-based
How it was run: (§2)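 GM18453 fibroblasts were treated 48 h at 37°C, 5% CO2 with 50 nM compound, SAHA 5 μM or DMSO 0.1% v/v, then lysed in RIPA with protease inhibitors. 25–50 μg protein was run on 4–20% SDS-PAGE, blotted to PVDF and probed with rabbit polyclonal C-terminal anti-NPC1 (1:1000, overnight, 4°C). Detection used HRP anti-rabbit and ECL film.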

[6] = target: Splicing factor 3B subunit 1 (Homo sapiens) (UniProt O75533); assay: Binding affinity to SAP155 in human GM18453 cells harboring NPC1 mutant assessed as increase in 100 kDa NPC1 protein expression at 50 nM measured after 48 hrs by Western blot analysis; assay type: cell-based; how it was run: as §2
[7] = target: Splicing factor 3B subunit 1 (Homo sapiens) (UniProt O75533); assay: Binding affinity to SAP155 in human GM18453 cells harboring NPC1 mutant assessed as increase in 100 kDa NPC1 protein expression at 50 nM pretreated for 48 hrs followed by endoglycosidase H addition and measured after overnight incubation by Western blot analysis relative to control; assay type: cell-based
How it was run: (§3)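 GM18453 fibroblasts were exposed 48 h to 50 nM compound, SAHA 5 μM or DMSO 0.1%. 25 μg lysate was denatured 10 min at 65°C, digested with Endo H (1000 U) about 18 h at 37°C, then run on SDS-PAGE. Blots were probed with rabbit anti-NPC1. Isoforms were quantified by densitometry against DMSO control across four independent experiments.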

[8] = target: Splicing factor 3B subunit 1 (Homo sapiens) (UniProt O75533); assay: Binding affinity to SAP155 in human GM18453 cells harboring NPC1 mutant assessed as increase in 180 kDa NPC1 protein expression at 50 nM pretreated for 48 hrs followed by endoglycosidase H addition and measured after overnight incubation by Western blot analysis; assay type: cell-based; how it was run: as §3
[9] = target: Splicing factor 3B subunit 1 (Homo sapiens) (UniProt O75533); assay: Binding affinity to SAP155 in human GM18453 cells harboring NPC1 mutant assessed as increase in 180 kDa NPC1 protein expression at 50 nM pretreated for 48 hrs followed by PNGaseF addition and measured after overnight incubation by Western blot analysis; assay type: cell-based
How it was run: (§4)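 After 48 h exposure of GM18453 fibroblasts to 50 nM compound (controls SAHA 5 μM, DMSO 0.1%), 25 μg lysate with SDS, DTT and Tris-HCl pH 8 was digested with PNGase F (1000 U) about 18 h at 37°C. Samples were immunoblotted with rabbit anti-NPC1, and isoforms were quantified by densitometry over four independent experiments.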

[10] = target: Splicing factor 3B subunit 1 (Homo sapiens) (UniProt O75533); assay: Binding affinity to SAP155 in human GM18453 cells harboring NPC1 mutant assessed as increase in 120 kDa NPC1 protein expression at 50 nM measured after 48 hrs by Western blot analysis; assay type: cell-based; how it was run: as §2
[11] = target: Splicing factor 3B subunit 1 (Homo sapiens) (UniProt O75533); assay: Binding affinity to SAP155 in human GM18453 cells harboring NPC1 mutant assessed as increase in 120 kDa NPC1 protein expression at 50 nM pretreated for 48 hrs followed by PNGaseF addition and measured after overnight incubation by Western blot analysis; assay type: cell-based; how it was run: as §4
[12] = Mean residence time in ICR mouse at 2 mg/kg by LC-MS/MS analysis; assay type: ADME, organism-based; conditions: in vivo
[13] = Aqueous solubility of the compound in HBSS solution; assay type: physicochemical; conditions: buffer
[14] = Aqueous solubility of the compound in pH 7.4 buffer; assay type: physicochemical
[15] = Protein binding in human plasma; assay type: ADME, cell-free
[16] = Protein binding in mouse plasma; assay type: ADME, cell-free
[17] = Stability in mouse liver microsomes; assay type: ADME, microsome
[18] = Stability in human liver microsomes; assay type: ADME, microsome
[19] = Permeability in human Caco2 cells; assay type: ADME, cell-based; conditions: caco-2
[20] = target: Splicing factor 3B subunit 1 (Homo sapiens) (UniProt O75533); assay: Binding affinity to SAP155 in human GM18453 cells harboring NPC1 mutant assessed as increase in 250 kDa NPC1 protein expression at 50 nM pretreated for 48 hrs followed by endoglycosidase H addition and measured after overnight incubation by Western blot analysis; assay type: cell-based; how it was run: as §3

COC(=O)C[C@H]1CC[C@H](C)[C@@H](/C(C)=C/C=C/[C@@H](C)C[C@@]2(C)O[C@@H]2[C@H](C)[C@@H](OC)[C@@H](C)OC(C)=O)O1
Activity [1]: Active | Activity [2]: inactive

CO[C@H]([C@@H](C)[C@H]1O[C@]1(C)C[C@H](C)/C=C/C=C(\C)[C@H]1O[C@@H](CC(=O)O)CC[C@@H]1C)[C@@H](C)O
Activity [1]: Active | Activity [3]: Toxic | Activity [4]: Toxic | Activity [2]: inactive | Activity [5]: Active | Activity [6]: Active | fold change (FC) [7]: 1.5 | Activity [8]: inactive | Activity [9]: inactive | Activity [10]: Active | Activity [11]: Active | MRT [12]: 4.53 h | solubility [13]: Soluble | solubility [14]: Soluble | PB [15]: Active | PB [16]: Active | Stability [17]: Stable | Stability [18]: Stable | permeability [19]: Permeable | Activity [20]: inactive

COC(=O)C[C@H]1CC[C@H](C)[C@@H](/C(C)=C/C=C/[C@@H](C)C[C@@]2(C)O[C@@H]2[C@H](C)[C@@H](OC)[C@@H](C)O)O1
Activity [1]: Active | Activity [2]: inactive

COC(=O)C[C@H]1CC[C@H](C)[C@@H](/C(C)=C/C=C/[C@@H](C)C[C@@]2(C)O[C@@H]2[C@H](C)[C@@H](OC)C(C)=O)O1
Activity [1]: Active | Activity [2]: inactive
